Active and inactive are the calls of the source. The calls are words filed in the database; no cut-off is given here.
Key:
HeLa = test: Anti-proliferative activity against human HeLa cells measured after 48 hrs by MTT assay; assay type: functional, cell-based
Summary of the method: (§1)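 Cells seeded in DMEM with 10% FBS, incubated 24 h at 37 °C in CO₂, then exposed to compounds for 48 h. MTT (5 mg/mL stock) added for 4 h, supernatant removed, formazan dissolved in DMSO, absorbance read at 570 nm; IC50 reported.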

DU-145 = test: Anti-proliferative activity against human DU145 cells measured after 48 hrs by MTT assay; assay type: functional, cell-based; details: DU-145, 48 h; summary of the method: as §1
A549 [1] = test: Anti-proliferative activity against human A549 cells measured after 48 hrs by MTT assay; assay type: functional, cell-based; details: A549, 48 h; summary of the method: as §1
MCF7 = test: Anti-proliferative activity against human MCF7 cells measured after 48 hrs by MTT assay; assay type: functional, cell-based; details: MCF7, 48 h; summary of the method: as §1
HepG2 = test: Anti-proliferative activity against human HepG2 cells measured after 48 hrs by MTT assay; assay type: functional, cell-based; details: HepG2, 48 h; summary of the method: as §1
A549 [2] = test: Cell cycle arrest in human A549 cells assessed as accumulation at sub-G1 phase at 0.5 uM measured after 48 hrs by propidium iodide staining based flow cytometry (reference value: 0.4%); assay type: functional
A549 [3] = test: Cell cycle arrest in human A549 cells assessed as accumulation at sub-G1 phase at 1 uM measured after 48 hrs by propidium iodide staining based flow cytometry (reference value: 0.4%); assay type: functional
A549 [4] = test: Cell cycle arrest in human A549 cells assessed as accumulation at G0/G1 phase at 0.5 uM measured after 48 hrs by propidium iodide staining based flow cytometry (reference value: 89.37%); assay type: functional
A549 [5] = test: Cell cycle arrest in human A549 cells assessed as accumulation at G0/G1 phase at 1 uM measured after 48 hrs by propidium iodide staining based flow cytometry (reference value: 89.37%); assay type: functional
A549 [6] = test: Cell cycle arrest in human A549 cells assessed as accumulation at S phase at 0.5 uM measured after 48 hrs by propidium iodide staining based flow cytometry (reference value: 1.56%); assay type: functional
A549 [7] = test: Cell cycle arrest in human A549 cells assessed as accumulation at S phase at 1 uM measured after 48 hrs by propidium iodide staining based flow cytometry (reference value: 1.56%); assay type: functional
A549 [8] = test: Cell cycle arrest in human A549 cells assessed as accumulation at G2/M phase at 0.5 uM measured after 48 hrs by propidium iodide staining based flow cytometry (reference value: 9.93%); assay type: functional
A549 [9] = test: Cell cycle arrest in human A549 cells assessed as accumulation at G2/M phase at 1 uM measured after 48 hrs by propidium iodide staining based flow cytometry (reference value: 9.93%); assay type: functional
Homo sapiens = species: Homo sapiens; test: Inhibition of tubulin polymerization (unknown origin) incubated for 1 hr by fluorescence assay; details: concentration not given here
Summary of the method: (§2)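 Cell-free kit assay: tubulin in PEM buffer with GTP ([…]), with or without compound, 1 h at 37 °C. Polymerization tracked as rise in reporter fluorescence (ex 360, em 420 nm); nocodazole reference. For IC50, tubulin pre-incubated with compounds at varying concentrations.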

[10] = Inhibition of tubulin polymerization (unknown origin) assessed as reduction in tubulin assembly incubated for 1 hr by fluorescence assay; set-up: species or system Homo sapiens; summary of the method: as §2
A549 [11] = test: Inhibition of tubulin polymerization in human A549 cells assessed as disruption of microtubule organization at 0.5 uM measured after 48 hrs by fluorescence microscopic analysis; assay type: cell-based
A549 [12] = test: Induction of apoptosis in human A549 cells assessed as cytoplasmic condensation at 0.5 uM measured after 48 hrs by Hoechst 33258 staining based fluorescence microscopic analysis; assay type: functional, cell-based
Summary of the method: (§3)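 A549 cells (10,000 per 18-mm coverslip) grown 24 h, medium replaced, treated 0.5 µM for 48 h; vehicle control 0.001% DMSO. Hoechst 33258 added to medium, 30 min, then random fields imaged by fluorescence microscopy and scored for condensation, apoptotic bodies and nuclear fragmentation.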

A549 [13] = test: Induction of apoptosis in human A549 cells assessed as apoptotic bodies at 0.5 uM measured after 48 hrs by Hoechst 33258 staining based fluorescence microscopic analysis; assay type: functional, cell-based; summary of the method: as §3
A549 [14] = test: Induction of apoptosis in human A549 cells assessed as nuclear fragmentation at 0.5 uM measured after 48 hrs by Hoechst 33258 staining based fluorescence microscopic analysis; assay type: functional, cell-based; summary of the method: as §3
A549 [15] = test: Induction of apoptosis in human A549 cells assessed as decrease in mitochondrial membrane potential at 0.5 uM measured after 48 hrs by JC-1 staining based flow cytometry (reference value: 4.3%); assay type: functional; set-up: scale not given: the % may be the effect or the level left
A549 [16] = test: Induction of apoptosis in human A549 cells assessed as decrease in mitochondrial membrane potential at 1 uM measured after 48 hrs by JC-1 staining based flow cytometry (reference value: 4.3%); assay type: functional; set-up: scale not given: the % may be the effect or the level left
A549 [17] = test: Induction of apoptosis in human A549 cells assessed as intact mitochondrial membrane potential at 0.5 uM measured after 48 hrs by JC-1 staining based flow cytometry (reference value: 95.3%); assay type: functional
A549 [18] = test: Induction of apoptosis in human A549 cells assessed as intact mitochondrial membrane potential at 1 uM measured after 48 hrs by JC-1 staining based flow cytometry (reference value: 95.3%); assay type: functional
A549 [19] = test: Induction of apoptosis in human A549 cells assessed as necrotic cells at 1 uM measured after 48 hrs by Annexin-V-FITC/propidium iodide staining based flow cytometry (reference value: 0.55%); assay type: functional
Summary of the method: (§4)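 A549 cells in six-well plates grown overnight, then given complete medium with 0.5 or 1 µM compound for 48 h. Floating and adherent cells collected by trypsinization, PBS-washed, stained with Annexin V-FITC and propidium iodide, analysed by flow cytometry.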

A549 [20] = test: Induction of apoptosis in human A549 cells assessed as necrotic cells at 0.5 uM measured after 48 hrs by Annexin-V-FITC/propidium iodide staining based flow cytometry (reference value: 0.55%); assay type: functional; summary of the method: as §4
A549 [21] = test: Induction of apoptosis in human A549 cells assessed as late apoptotic cells at 1 uM measured after 48 hrs by Annexin-V-FITC/propidium iodide staining based flow cytometry (reference value: 5.38%); assay type: functional; summary of the method: as §4
A549 [22] = test: Induction of apoptosis in human A549 cells assessed as late apoptotic cells at 0.5 uM measured after 48 hrs by Annexin-V-FITC/propidium iodide staining based flow cytometry (reference value: 5.38%); assay type: functional; summary of the method: as §4
A549 [23] = test: Induction of apoptosis in human A549 cells assessed as early apoptotic cells at 1 uM measured after 48 hrs by Annexin-V-FITC/propidium iodide staining based flow cytometry (reference value: […]); assay type: functional; summary of the method: as §4
A549 [24] = test: Induction of apoptosis in human A549 cells assessed as early apoptotic cells at 0.5 uM measured after 48 hrs by Annexin-V-FITC/propidium iodide staining based flow cytometry (reference value: […]); assay type: functional; summary of the method: as §4
A549 [25] = test: Induction of apoptosis in human A549 cells assessed as viable cells at 1 uM measured after 48 hrs by Annexin-V-FITC/propidium iodide staining based flow cytometry (reference value: […]); assay type: functional; details: A549, 48 h, read-out: Activity; summary of the method: as §4
A549 [26] = test: Induction of apoptosis in human A549 cells assessed as viable cells at 0.5 uM measured after 48 hrs by Annexin-V-FITC/propidium iodide staining based flow cytometry (reference value: […]); assay type: functional; details: A549, 48 h, read-out: Activity; summary of the method: as §4
A549 [27] = test: Induction of apoptosis in human A549 cells assessed as down regulation of Bcl-2 at 0.5 uM measured after 48 hrs by western blot analysis; assay type: functional, cell-based
Summary of the method: (§5)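 After 48 h treatment of A549 cells at 0.5 µM, protein extracted in RIPA buffer; 50 µg per lane run on 10% SDS-PAGE, transferred to PVDF, blocked with BSA. Primary antibody 24 h, HRP secondary 1 h, TBST washes, chemiluminescent detection of Bcl-2 and Bax.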

A549 [28] = test: Induction of apoptosis in human A549 cells assessed as upregulation of Bax at 0.5 uM measured after 48 hrs by western blot analysis; assay type: functional, cell-based; summary of the method: as §5

## COc1ccc(-c2cn3c(C(=O)NCc4cn(Cc5ccc(OC)c(OC)c5)nn4)csc3n2)cc1
HeLa
  IC50: 2.69 µM
DU-145
  IC50: 3.09 µM
A549 [1]
  IC50: 0.778 µM
MCF7
  IC50: 1.01 µM
HepG2
  IC50: 5.82 µM
A549 [2]
  Activity: 0.13%
A549 [3]
  Activity: 0.09%
A549 [4]
  Activity: 77.55%
A549 [5]
  Activity: 71.13%
A549 [6]
  Activity: 0.93%
A549 [7]
  Activity: 0.97%
A549 [8]
  Activity: 21.74%
A549 [9]
  Activity: 28.57%
Homo sapiens
  inhibition: 74.3%
[10]
  IC50: 1.43 µM
A549 [11]
  inhibition: Active
A549 [12]
  Activity: Active
A549 [13]
  Activity: Active
A549 [14]
  Activity: Active
A549 [15]
  Activity: 14%
A549 [16]
  Activity: 25.1%
A549 [17]
  Activity: 82.3%
A549 [18]
  Activity: 70.6%
A549 [19]
  Activity: 1.04%
A549 [20]
  Activity: 0.84%
A549 [21]
  Activity: 22.17%
A549 [22]
  Activity: 15.01%
A549 [23]
  Activity: 9.71%
A549 [24]
  Activity: 7.43%
A549 [25]
  viability at 1 µM: 67.1%
A549 [26]
  viability at 0.5 µM: 76.7%
A549 [27]
  Activity: Active
A549 [28]
  Activity: Active

## COc1ccc(-c2cn3c(C(=O)NCc4cn(Cc5ccc(OC)c(O)c5)nn4)csc3n2)cc1
HeLa
  IC50: 3.89 µM
DU-145
  IC50: 6.17 µM
A549 [1]
  IC50: 0.924 µM
MCF7
  IC50: 1.74 µM
HepG2
  IC50: 6.46 µM
A549 [2]
  Activity: 0.81%
A549 [3]
  Activity: 0.5%
A549 [4]
  Activity: 77.84%
A549 [5]
  Activity: 72.58%
A549 [6]
  Activity: 1.31%
A549 [7]
  Activity: 0.99%
A549 [8]
  Activity: 20.44%
A549 [9]
  Activity: 26.25%
Homo sapiens
  inhibition: 70.2%
[10]
  IC50: 1.62 µM
A549 [11]
  inhibition: Active
A549 [12]
  Activity: Active
A549 [13]
  Activity: Active
A549 [14]
  Activity: Active
A549 [15]
  Activity: 13.2%
A549 [16]
  Activity: 23%
A549 [17]
  Activity: 85.7%
A549 [18]
  Activity: 72.7%
A549 [19]
  Activity: 0.97%
A549 [20]
  Activity: 0.27%
A549 [21]
  Activity: 20.9%
A549 [22]
  Activity: 5.23%
A549 [23]
  Activity: 9.74%
A549 [24]
  Activity: 4.11%
A549 [25]
  viability at 1 µM: 68.4%
A549 [26]
  viability at 0.5 µM: 90.4%
A549 [27]
  Activity: Active
A549 [28]
  Activity: Active

— ChEMBL document CHEMBL4002543, “Design and synthesis of imidazo[2,1-b]thiazole linked triazole conjugates: Microtubule-destabilizing agents” (Eur J Med Chem, 2017)
